Measurements: ChEMBL document CHEMBL4834407, “Antiplasmodial Oleanane Triterpenoids from Terminalia albida Root Bark” (J Nat Prod, 2021)

Legend:
Candida albicans = experiment: Antifungal activity against Candida albicans ATCC59630; format: functional, organism-based
Procedure, shortened: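 C. albicans panel with flucytosine as reference drug; IC50 reported in µM.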

[1] = Selectivity index, ratio of CC50 for cytotoxicity against human MRC5 cells to IC50 for antiplasmodial activity against chloroquine-resistant plasmodium falciparum K1; format: toxicity, cell-based; conditions: read-out: Ratio CC50/IC50
Procedure, shortened: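 Ratio of the MRC-5 value (human foetal lung fibroblasts, tamoxifen as cytotoxicity control) to the P. falciparum K1 value (lactate dehydrogenase assay, chloroquine control).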

Plasmodium falciparum = experiment: Antiplasmodial activity against chloroquine-resistant Plasmodium falciparum K1 measured after 72 hrs by lactate dehydrogenase assay; format: functional, organism-based; conditions: K1, 72 h
Procedure, shortened: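 In vitro lactate dehydrogenase read-out on the chloroquine-resistant P. falciparum K1 strain; chloroquine was the reference drug.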

Staphylococcus aureus = experiment: Antibacterial activity against Staphylococcus aureus ATCC6538; format: functional, organism-based
Procedure, shortened: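 S. aureus panel with doxycycline as reference drug; IC50 reported in µM.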

[2] = Cytotoxicity against human MRC5 cells measured after 7 days by MTT assay; format: cell-based; conditions: time 7 day
Procedure, shortened: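 MRC-5 human foetal lung fibroblasts; tamoxifen as positive control; IC50 reported in µM.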

SMILES | IC50 (Candida albicans) [µM] | selectivity ratio [1] | IC50 (Plasmodium falciparum) [µM] | IC50 (Staphylococcus aureus) [µM] | CC50 at 168 h [2] [µM]
Nc1nc(=O)[nH]cc1F [FLUCYTOSINE] | 0.7 |  |  |  | 
CC1(C)CC[C@]2(C(=O)O[C@@H]3O[C@H](CO)[C@@H](O)[C@H](O)[C@H]3O)CC[C@]3(C)C(=CC(=O)[C@@H]4[C@@]5(C)C[C@@H](O)[C@H](O)[C@](C)(CO)[C@@H]5CC[C@]43C)[C@@H]2[C@H]1O | > 64 | > 7 | 9.1 | > 64 | > 64
C[C@]1(CO)CC[C@]2(C(=O)O)CC[C@]3(C)C(=CC[C@@H]4[C@@]5(C)C[C@@H](O)[C@H](O)[C@@](C)(CO)[C@@H]5CC[C@]43C)[C@@H]2C1 | > 64 | > 1.31 | 48.9 | > 64 | > 64
CC1(C)C=C2C3=CC(=O)[C@@H]4[C@@]5(C)C[C@@H](O)[C@H](O)[C@@](C)(CO)[C@@H]5CC[C@@]4(C)[C@]3(C)CC[C@@]2(C(=O)O)CC1 | > 64 | > 9.27 | 6.9 | > 64 | > 64
C[C@H]1c2cccc(O)c2C(=O)C2=C(O)[C@]3(O)C(=O)C(C(N)=O)=C(O)[C@@H](N(C)C)[C@@H]3[C@@H](O)[C@@H]21 [DOXYCYCLINE] |  |  |  | 0.28 | 
CC1(C)CC[C@]2(C(=O)O[C@@H]3O[C@H](CO)[C@@H](O)[C@H](O)[C@H]3O)CC[C@]3(C)C(=CC(=O)[C@@H]4[C@@]5(C)C[C@@H](O)[C@H](O)[C@@](C)(CO)[C@@H]5CC[C@]43C)[C@@H]2[C@H]1O | > 64 | > 5.7 | 11.3 | > 64 | > 64
CC1(C)CC[C@]2(C(=O)O)CC[C@]3(C)C(=CC(=O)[C@@H]4[C@@]5(C)C[C@@H](O)[C@H](O)[C@@](C)(CO)[C@@H]5CC[C@]43C)[C@@H]2[C@H]1O | > 64 | > 6.3 | 10.1 | > 64 | > 64
CC1(C)CC[C@]2(C(=O)O[C@@H]3O[C@H](CO)[C@@H](O)[C@H](O)[C@H]3O)CC[C@]3(C)C(=CC(=O)[C@@H]4[C@@]5(C)C[C@@H](O)[C@H](O)[C@@](C)(CO)[C@@H]5CC[C@]43C)[C@@H]2[C@@H]1O | > 64 | > 4.6 | 13.9 | > 64 | > 64
CC1(C)CC[C@]2(C(=O)O)CC[C@]3(C)C(=CC(=O)[C@@H]4[C@@]5(C)C[C@@H](O)[C@H](O)[C@](C)(CO)[C@@H]5CC[C@]43C)[C@@H]2[C@H]1O | > 64 | > 10.5 | 6.1 | > 64 | > 64
CC1(C)CC[C@]2(C(=O)O)CC[C@]3(C)C(=CC(=O)[C@@H]4[C@@]5(C)C[C@@H](O)[C@H](O)[C@](C)(CO)[C@@H]5CC[C@]43C)[C@@H]2[C@@H]1O | > 64 | > 10.5 | 6.1 | > 64 | > 64
